# Test results published in PubChem BioAssay.
# Active and inactive are the calls of the source.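 Rule for the calls, unless noted: active = viability at or below 10% of carrier control in both of two separate runs; inconclusive = viability at or below 10% in only one of the two runs; inactive = the rest.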
# Columns and labels:
# [1] = reducers of endogenous Her2 protein level, primary screen, SKBR3 breast tumor cells, AlphaScreen, ATP viability (AID 461;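 active = Her2 level under about 52% in both replicate screens, with viability over 70% of control, limit read from the data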;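 for Her2 level: lower value means less Her2 protein in the cells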;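 for viability: percent of carrier control wells set as 100% viability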); conditions: 18-24 h, measured here: SKBR3 viability, ATP luminescence, at 10 µM
# [2] = target: Receptor tyrosine-protein kinase erbB-2 (Homo sapiens) (UniProt P04626); assay: as above; conditions: 18-24 h, at 10 µM, stronger effect = lower value
# Sequence of Receptor tyrosine-protein kinase erbB-2 (Homo sapiens) (P04626 whole entry, looked up): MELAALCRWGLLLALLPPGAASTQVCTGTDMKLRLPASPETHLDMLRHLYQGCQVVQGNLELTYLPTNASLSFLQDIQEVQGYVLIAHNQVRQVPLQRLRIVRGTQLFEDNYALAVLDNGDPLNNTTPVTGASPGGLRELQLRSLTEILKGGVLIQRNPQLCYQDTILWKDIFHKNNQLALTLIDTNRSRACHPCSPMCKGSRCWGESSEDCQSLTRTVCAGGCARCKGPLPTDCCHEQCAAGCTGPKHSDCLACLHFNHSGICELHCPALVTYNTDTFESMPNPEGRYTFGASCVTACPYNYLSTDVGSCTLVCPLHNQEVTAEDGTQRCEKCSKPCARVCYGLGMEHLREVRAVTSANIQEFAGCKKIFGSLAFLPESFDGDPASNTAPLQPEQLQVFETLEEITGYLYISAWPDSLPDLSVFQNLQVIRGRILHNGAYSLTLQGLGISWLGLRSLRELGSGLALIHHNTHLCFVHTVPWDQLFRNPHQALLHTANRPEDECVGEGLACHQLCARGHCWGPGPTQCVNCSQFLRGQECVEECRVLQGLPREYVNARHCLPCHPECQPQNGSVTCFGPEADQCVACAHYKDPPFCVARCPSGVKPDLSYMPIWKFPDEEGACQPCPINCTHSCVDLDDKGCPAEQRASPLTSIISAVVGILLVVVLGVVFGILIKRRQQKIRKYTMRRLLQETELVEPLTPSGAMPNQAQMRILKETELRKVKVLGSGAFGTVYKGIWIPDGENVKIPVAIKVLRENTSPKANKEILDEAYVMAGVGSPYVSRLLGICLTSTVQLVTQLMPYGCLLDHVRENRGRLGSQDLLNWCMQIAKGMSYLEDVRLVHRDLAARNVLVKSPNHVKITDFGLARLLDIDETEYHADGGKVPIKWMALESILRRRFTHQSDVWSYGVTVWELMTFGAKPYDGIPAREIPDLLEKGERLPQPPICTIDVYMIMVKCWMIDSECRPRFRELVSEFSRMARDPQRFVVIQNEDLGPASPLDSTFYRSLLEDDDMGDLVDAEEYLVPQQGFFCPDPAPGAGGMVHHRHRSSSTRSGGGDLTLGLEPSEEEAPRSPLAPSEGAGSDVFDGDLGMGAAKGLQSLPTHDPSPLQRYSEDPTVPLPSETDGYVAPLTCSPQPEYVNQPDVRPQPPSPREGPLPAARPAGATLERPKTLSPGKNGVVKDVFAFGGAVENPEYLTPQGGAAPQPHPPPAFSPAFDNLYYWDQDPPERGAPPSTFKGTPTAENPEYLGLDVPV
# [3] = SK-BR-3 cell growth inhibitors, pilot screen, 24 h, human (AID 572); conditions: SK-BR-3 viability, CellTiter-Glo luminescence, at 10 µM, stronger effect = lower value;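 note: compound exposure lasted between 18 and 24 h rather than exactly 24 h; 100% = carrier-treated control wells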
# [4] = HUVEC growth inhibition – cell-based, human, primary screen (AID 575;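 active = viability at or below 30% in both replicate assays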;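 note: 100% = median of untreated cell wells with 0.1% DMSO on each plate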); conditions: HUVEC proliferation, CellTiter-Glo luminescence, 72 h; at 10 µM; stronger effect = lower value
# Summary of the method: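 material = primary HUVEC, no more than 12 passages | input = 1250 cells per well | controls = vehicle and MePR control wells | measured by = CTG luminescence | times = 72 h compound incubation | format = collagen-coated 384-well format | read-out = % viability vs DMSO wells | doses = single 10 µM dose, 0.1% DMSO, from 5x medium stock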
# [5] = growth inhibitors of H69AR lung tumor, primary screen, human, duplicate replicates (AID 580;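 active = viability at or under a set limit in both replicates, limit being median viability minus 3 SD, cut at about 48% in these data, passing the limit was not always enough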;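 note: 100% = mean luminescence of untreated wells and 0% = no signal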); conditions: H69AR lung tumor cells viability, ATP luminescence, 72 h; at 10 µM; stronger effect = lower value
# [6] = reversal of MRP1-mediated doxorubicin resistance, pilot screen, H69AR cells, doxorubicin co-treatment (AID 601;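 active = viability loss from added drug above about 55%, and viability with drug at most 40%, in both replicates, limit read from the data, passing the limit was not always enough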); conditions: CellTiter-Glo, 72 h, at 10 µM; for differential viability (reversal): stronger effect = higher value
# [7] = 384-well plate pilot, post-Golgi transport modulator project, inhibition of yeast transport mutant growth (AID 636; in the data active = inhibition above about 31%); conditions: absorbance 615 nm, about 18 h, stronger effect = higher value
# [8] = growth suppression of yeast trafficking mutant, preliminary HTS, modulators of trafficking downstream of Golgi apparatus project, 1536-format plate, OD 615 nm (AID 637; in the data active = inhibition above about 30%); conditions: yeast transport mutant growth, absorbance 615 nm, 18 h; stronger effect = higher value
# [9] = H69AR cells + 2 uM doxorubicin, measured here: viability with 2 uM doxorubicin, stronger effect = lower value
# [10] = H69AR cells, compound alone cytotoxicity
smiles,measurement,setting,value
COc1ccc2cc(CN(CCO)C(=O)c3ccc(Br)cc3)c(=O)[nH]c2c1,viability,[1],98%
same,Her2 level,[2],81.5% (inactive)
same,viability,[3],98% (inactive)
same,viability,[4],90.2% (inactive)
same,viability,[5],110% (inactive)
same,differential viability (reversal),[6]; H69AR cells + 2 uM doxorubicin,19.2% (inactive)
same,viability,[6]; [9],90.3%
same,viability,[6]; [10],110%
same,inhibition,[7],-4.93% (inactive)
same,inhibition,[8],5.41% (inactive)
Cc1nc(SC2C=CS(=O)(=O)C2)n[nH]1 (stereo not given),viability,[1],104%
same,Her2 level,[2],88% (inactive)
same,viability,[3],104% (inactive)
same,viability,[4],99.7% (inactive)
same,viability,[5],86.3% (inactive)
same,differential viability (reversal),[6]; H69AR cells + 2 uM doxorubicin,-13.9% (inactive)
same,viability,[6]; [9],100%
same,viability,[6]; [10],86.3%
same,inhibition,[7],-7.07% (inactive)
same,inhibition,[8],3.11% (inactive)
Cc1ccc(N2C(N)=NC(N)=NC23CCCC3)c(C)c1,viability,[1],98.5%
same,Her2 level,[2],95% (inactive)
same,viability,[3],98.5% (inactive)
same,viability,[4],99.8% (inactive)
same,viability,[5],106% (inactive)
same,differential viability (reversal),[6]; H69AR cells + 2 uM doxorubicin,20.6% (inactive)
same,viability,[6]; [9],85%
same,viability,[6]; [10],106%
same,inhibition,[7],-4.68% (inactive)
same,inhibition,[8],1.11% (inactive)
COC(=O)c1cn(-c2ccccc2)nc1C(=O)OC,viability,[1],93.5%
same,Her2 level,[2],89.5% (inactive)
same,viability,[3],93.5% (inactive)
same,viability,[4],91% (inactive)
same,viability,[5],97.8% (inactive)
same,differential viability (reversal),[6]; H69AR cells + 2 uM doxorubicin,10.9% (inactive)
same,viability,[6]; [9],86.9%
same,viability,[6]; [10],97.8%
same,inhibition,[7],-4.8% (inactive)
same,inhibition,[8],-1.97% (inactive)
CC1(C)NC(=O)N(CC(O)COc2ccc(-c3ccccc3)cc2)C1=O (stereo not given),viability,[1],101%
same,Her2 level,[2],102% (inactive)
same,viability,[3],101% (inactive)
same,viability,[4],74.3% (inactive)
same,viability,[5],96.7% (inactive)
same,differential viability (reversal),[6]; H69AR cells + 2 uM doxorubicin,3.21% (inactive)
same,viability,[6]; [9],93.5%
same,viability,[6]; [10],96.7%
same,inhibition,[7],-2.24% (inactive)
same,inhibition,[8],-4.83% (inactive)
Cc1ccc(S(=O)(=O)N2CCCC(c3nnc4n3-c3ccccc3SC4)C2)cc1 (stereo not given),viability,[1],78%
same,Her2 level,[2],71.5% (inactive)
same,viability,[3],78% (inactive)
same,viability,[4],87.2% (inactive)
same,viability,[5],76.5% (inactive)
same,differential viability (reversal),[6]; H69AR cells + 2 uM doxorubicin,4.54% (inactive)
same,viability,[6]; [9],72%
same,viability,[6]; [10],76.5%
same,inhibition,[7],-8.67% (inactive)
same,inhibition,[8],4.92% (inactive)
COc1ccc(OC)c2[nH]c(=O)c(CCNC(=O)CC(C)C)cc12,viability,[1],111%
same,Her2 level,[2],104% (inactive)
same,viability,[3],111% (inactive)
same,viability,[4],106% (inactive)
same,viability,[5],100% (inactive)
same,differential viability (reversal),[6]; H69AR cells + 2 uM doxorubicin,4.93% (inactive)
same,viability,[6]; [9],95.2%
same,viability,[6]; [10],100%
same,inhibition,[7],-8.77% (inactive)
same,inhibition,[8],-4.44% (inactive)
CCNC(=O)C1CC(=O)N(Cc2ccc3c(c2)OCO3)C(=Nc2ccc(OCC)cc2)S1 (stereo not given),viability,[1],94.5%
same,Her2 level,[2],76% (inactive)
same,viability,[3],94.5% (inactive)
same,viability,[4],48.6% (inactive)
same,viability,[5],66.1% (inactive)
same,differential viability (reversal),[6]; H69AR cells + 2 uM doxorubicin,2.95% (inactive)
same,viability,[6]; [9],63.1%
same,viability,[6]; [10],66.1%
same,inhibition,[7],-2.11% (inactive)
same,inhibition,[8],6.89% (inactive)
Cc1cc2c(c(=O)o1)C(C13C=CC(CC1)C3)C(C#N)=C(N)O2 (stereo not given),viability,[1],124%
same,Her2 level,[2],94.5% (inactive)
same,viability,[3],124% (inactive)
same,viability,[4],90.1% (inactive)
same,viability,[5],99.8% (inactive)
same,differential viability (reversal),[6]; H69AR cells + 2 uM doxorubicin,13.2% (inactive)
same,viability,[6]; [9],86.6%
same,viability,[6]; [10],99.8%
same,inhibition,[7],-6.4% (inactive)
same,inhibition,[8],-5.97% (inactive)
O=C1NCC(COCc2ccccc2)O1 (stereo not given),viability,[1],110%
same,Her2 level,[2],96% (inactive)
same,viability,[3],110% (inactive)
same,viability,[4],103% (inactive)
same,viability,[5],108% (inactive)
same,differential viability (reversal),[6]; H69AR cells + 2 uM doxorubicin,18.5% (inactive)
same,viability,[6]; [9],89.4%
same,viability,[6]; [10],108%
same,inhibition,[7],-5.6% (inactive)
same,inhibition,[8],0% (inactive)
CCCCOC(=O)C1=C(C)Nc2ncnn2C1c1cccc(OC)c1OC (stereo not given),viability,[1],81.5%
same,Her2 level,[2],65.5% (inactive)
same,viability,[3],81.5% (inactive)
same,viability,[4],95% (inactive)
same,viability,[5],88.5% (inactive)
same,differential viability (reversal),[6]; H69AR cells + 2 uM doxorubicin,7.84% (inactive)
same,viability,[6]; [9],80.7%
same,viability,[6]; [10],88.5%
same,inhibition,[7],-5.13% (inactive)
same,inhibition,[8],-3.33% (inactive)
O=C1NCCCc2c1no[n+]2[O-],viability,[1],100%
same,Her2 level,[2],103% (inactive)
same,viability,[3],100% (inactive)
same,viability,[4],84.1% (inactive)
same,viability,[5],104% (inactive)
same,differential viability (reversal),[6]; H69AR cells + 2 uM doxorubicin,4.5% (inactive)
same,viability,[6]; [9],99.2%
same,viability,[6]; [10],104%
same,inhibition,[7],-0.13% (inactive)
same,inhibition,[8],-3.71% (inactive)
Cc1cccc(NC(=O)CC2NC3CCCCC3NC2=O)c1 (stereo not given),viability,[1],99.5%
same,Her2 level,[2],102% (inactive)
same,viability,[3],99.5% (inactive)
same,viability,[4],96.7% (inactive)
same,viability,[5],93.6% (inactive)
same,differential viability (reversal),[6]; H69AR cells + 2 uM doxorubicin,2.89% (inactive)
same,viability,[6]; [9],90.7%
same,viability,[6]; [10],93.6%
same,inhibition,[7],-3.42% (inactive)
same,inhibition,[8],-1.17% (inactive)
O=C(CCc1ccc(S(=O)(=O)N2CCOCC2)cc1)NCCc1ccccn1,viability,[1],100%
same,Her2 level,[2],102% (inactive)
same,viability,[3],100% (inactive)
same,viability,[4],94.8% (inactive)
same,viability,[5],87.9% (inactive)
same,differential viability (reversal),[6]; H69AR cells + 2 uM doxorubicin,-13.7% (inactive)
same,viability,[6]; [9],102%
same,viability,[6]; [10],87.9%
same,inhibition,[7],-1.04% (inactive)
same,inhibition,[8],-4.13% (inactive)
